As usually defined, the IC50 is the point on the concentration scale where inhibition reaches its midpoint.

The source made the active and inactive calls. The rule behind the calls is not given here.

Experimental findings from ChEMBL document CHEMBL4602706, “Natural Product Evodiamine with Borate Trigger Unit: Discovery of Potent Antitumor Agents against Colon Cancer” (ACS Med Chem Lett, 2020) are described below.

One assay relates to HCT-116. Put plainly: Antiproliferative activity against human HCT116 cells incubated for 72 hrs by CCK8 assay. The class given is functional, cell-based. The method, boiled down:
(§1)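 HCT116, MCF-7 and A549 human cancer cell lines; antiproliferative activity read out by CCK8 assay. Evodiamine derivatives and camptothecin served as positive controls.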
(In general: Tetrazolium dyes change colour on reduction, which living cells bring about.)

The test system of another assay is MCF7. In words: Antiproliferative activity against human MCF7 cells incubated for 72 hrs by CCK8 assay. The format is functional, cell-based. The method, boiled down: as §1
For the next assay, the system named is A549. Put plainly: Antiproliferative activity against human A549 cells incubated for 72 hrs by CCK8 assay. The format is functional, cell-based. The method, boiled down:
as §1

Assay [1] deals with T1, DNA topoisomerase 1 (Homo sapiens) (UniProt P11387).
T1 sequence (whole entry): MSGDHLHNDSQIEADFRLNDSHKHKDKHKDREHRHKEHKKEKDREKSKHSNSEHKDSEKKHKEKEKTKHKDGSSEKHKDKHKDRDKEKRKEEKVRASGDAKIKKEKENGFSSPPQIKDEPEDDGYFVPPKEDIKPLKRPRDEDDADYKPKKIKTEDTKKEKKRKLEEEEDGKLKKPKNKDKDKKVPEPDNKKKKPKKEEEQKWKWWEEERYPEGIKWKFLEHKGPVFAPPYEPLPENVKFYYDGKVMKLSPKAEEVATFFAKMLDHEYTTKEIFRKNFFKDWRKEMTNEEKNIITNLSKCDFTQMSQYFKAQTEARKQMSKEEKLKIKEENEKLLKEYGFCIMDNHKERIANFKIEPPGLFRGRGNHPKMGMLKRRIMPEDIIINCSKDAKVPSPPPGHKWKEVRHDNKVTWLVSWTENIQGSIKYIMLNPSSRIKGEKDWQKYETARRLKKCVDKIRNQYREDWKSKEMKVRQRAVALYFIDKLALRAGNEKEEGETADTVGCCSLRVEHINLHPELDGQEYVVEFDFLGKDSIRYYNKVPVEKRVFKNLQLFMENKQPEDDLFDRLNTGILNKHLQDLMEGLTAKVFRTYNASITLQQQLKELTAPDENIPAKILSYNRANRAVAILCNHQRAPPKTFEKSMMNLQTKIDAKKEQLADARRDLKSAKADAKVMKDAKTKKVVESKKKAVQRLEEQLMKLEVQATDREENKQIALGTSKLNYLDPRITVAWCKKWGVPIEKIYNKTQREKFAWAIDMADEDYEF
Put plainly: Inhibition of Top1 (unknown origin) at 500 uM using supercoiled pBR322 plasmid DNA as substrate incubated for 15 mins by PI staining based agarose gel electrophoresis analysis. The method, boiled down: (§2)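 Top1 inhibition tested at 500, 250 and 125 μM, and over 27.9 to 250 μM for selected compounds.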

Assay [2] concerns the target T1, DNA topoisomerase 1 (Homo sapiens). In words: Inhibition of Top1 (unknown origin) at 125 uM using supercoiled pBR322 plasmid DNA as substrate incubated for 15 mins by PI staining based agarose gel electrophoresis analysis. The method, boiled down: as §2
Assay [3] addresses T2, DNA topoisomerase II (Homo sapiens) (UniProt P11388+Q02880). Put plainly: Inhibition of Top2 (unknown origin) at 50 uM using supercoiled pBR322 plasmid DNA as substrate incubated for 30 mins by PI staining based agarose gel electrophoresis analysis. The format is protein assay.
The target in assay [4] is T2, DNA topoisomerase II (Homo sapiens). In words: Inhibition of Top2 (unknown origin) using supercoiled pBR322 plasmid as substrate incubated for 30 mins by PI staining based agarose gel electrophoresis analysis. The format is protein assay.
The mark [5] stands for this setting: Homo sapiens, HCT-116, 72 h, read-out: IC50.
Setting [6] is: Homo sapiens, MCF7, 72 h, read-out: IC50.
The mark [7] stands for this setting: Homo sapiens, A549, 72 h, read-out: IC50.

As to `CN1c2ccccc2C(=O)N2CCc3c([nH]c4ccc(OCc5ccc(B6OC(C)(C)C(C)(C)O6)cc5)cc34)C21` (stereo unspecified), the IC50 came to 100 nM with HCT-116 (setting [5]), 160 nM with MCF7 (setting [6]) and 390 nM with A549 (setting [7]).
With `CN1c2ccccc2C(=O)N2CCc3c([nH]c4ccc(OCc5ccc(B(O)O)cc5)cc34)C21` (stereo unspecified), the inhibition result in assay [1], in assay [2] and in assay [3] was “Active” in each case. The results for the IC50 with HCT-116 (setting [5]), in the assay on MCF7 (setting [6]) and in the assay with A549 (setting [7]) were 120 nM, 110 nM and 74 nM, respectively.
Take `CN1c2ccc(F)cc2C(=O)N2CCc3c(n(C(=O)OC(C)(C)C)c4ccc(OCc5ccc(B(O)O)cc5)cc34)C21` (stereo unspecified): the values for the IC50 with HCT-116 (setting [5]), in the assay with MCF7 (setting [6]) and in the assay on A549 (setting [7]) were 4910 nM, 2390 nM and 2130 nM, respectively.
With `COc1cc([C@@H]2c3cc4c(cc3[C@@H](O[C@@H]3O[C@@H]5CO[C@@H](C)O[C@H]5[C@H](O)[C@H]3O)[C@H]3COC(=O)[C@H]23)OCO4)cc(OC)c1O`, the inhibition result in assay [4] was “Active”.
Consider `CC(=O)Oc1ccc(CCl)cc1`, for which the IC50 entry with HCT-116 (hct-116), in the assay on MCF7 (mcf7) and in the assay on A549 (a549) was “Not Active” each time.
Regarding `CN1c2ccc(F)cc2C(=O)N2CCc3c([nH]c4ccc(OCc5ccc(B(O)O)cc5)cc34)C21` (stereo unspecified), the inhibition result in assay [1], in assay [2] and in assay [4] was “Active” each time. The IC50 in the assay with HCT-116 (setting [5]) was 83 nM; with MCF7 (setting [6]) it was 59 nM; in the assay with A549 (setting [7]), 73 nM.
With `CN1c2ccc(F)cc2C(=O)N2CCc3c([nH]c4ccc(B5OC(C)(C)C(C)(C)O5)cc34)C21` (stereo unspecified), the IC50 came to 170 nM with HCT-116 (setting [5]), 960 nM in the assay with MCF7 (setting [6]) and 110 nM in the assay with A549 (setting [7]).
For `CN1c2ccccc2C(=O)N2CCc3c(n(C(=O)OC(C)(C)C)c4ccc(OCc5ccc(B6OC(C)(C)C(C)(C)O6)cc5)cc34)C21` (stereo unspecified) the same measures were 4180 nM, 4130 nM and 3440 nM.
Consider `CN1c2ccc(F)cc2C(=O)N2CCc3c([nH]c4ccc(B(O)O)cc34)C21` (stereo unspecified), for which, in assay [1], the inhibition entry was “Active”. In addition, the figures for the IC50 in the assay with HCT-116 (setting [5]), in the assay with MCF7 (setting [6]) and in the assay on A549 (setting [7]) were 63 nM, 94 nM and 40 nM, respectively.
For the molecule `CN1c2ccccc2C(=O)N2CCc3c([nH]c4ccc(B5OC(C)(C)C(C)(C)O5)cc34)C21` (stereo unspecified), the IC50 amounted to 220 nM in the assay with HCT-116 (setting [5]), 390 nM in the assay on MCF7 (setting [6]) and 170 nM in the assay with A549 (setting [7]).
For `CN1c2ccc(F)cc2C(=O)N2CCc3c(n(C(=O)OC(C)(C)C)c4ccc(OCc5ccc(B6OC(C)(C)C(C)(C)O6)cc5)cc34)C21` (stereo unspecified) the same measures were 2170 nM, 7850 nM and 2230 nM.
In the case of `CN1c2ccc(F)cc2C(=O)N2CCc3c([nH]c4ccc(OCc5ccc(B6OC(C)(C)C(C)(C)O6)cc5)cc34)C21` (stereo unspecified), the IC50 turned out to be 150 nM in the assay with HCT-116 (setting [5]), 97 nM in the assay with MCF7 (setting [6]) and 120 nM in the assay with A549 (setting [7]).
On to `CN1c2ccccc2C(=O)N2CCc3c([nH]c4ccc(B(O)O)cc34)C21` (stereo unspecified), for which, in assay [1], the inhibition entry was “Active”. The IC50 in the assay on HCT-116 (setting [5]) is 69 nM; in the assay with MCF7 (setting [6]), 160 nM; with A549 (setting [7]), 100 nM.
For `CC[C@@]1(O)C(=O)OCc2c1cc1n(c2=O)Cc2cc3ccccc3nc2-1` [CAMPTOTHECIN], the IC50 in the assay on HCT-116 (setting [5]) is 9 nM; with MCF7 (setting [6]) it was 84 nM; in the assay with A549 (setting [7]), 39 nM.
For `CN1c2ccccc2C(=O)N2CCc3c(n(C(=O)OC(C)(C)C)c4ccc(OCc5ccc(B(O)O)cc5)cc34)C21` (stereo unspecified), in that order: 520 nM, 1580 nM and 7200 nM.
Regarding `CN1c2ccccc2C(=O)N2CCc3c([nH]c4ccc(OC(=O)OCc5ccc(B6OC(C)(C)C(C)(C)O6)cc5)cc34)C21` (stereo unspecified), the inhibition entry in assay [1], in assay [2] and in assay [3] was “Active” throughout. Besides, the results for the IC50 with HCT-116 (setting [5]), in the assay on MCF7 (setting [6]) and with A549 (setting [7]) were 65 nM, 86 nM and 100 nM, respectively.
Consider `CN1c2ccccc2C(=O)N2CCc3c([nH]c4ccc(O)cc34)C21` (stereo unspecified), for which the inhibition result in assay [1] was “Active”. For the same molecule, the half-inhibitory concentration (IC50) came out at 55 nM in the assay with HCT-116 (setting [5]), 270 nM in the assay with MCF7 (setting [6]) and 84 nM in the assay with A549 (setting [7]).
